Measurements from ChEMBL document CHEMBL4145474, “Discovery of novel piperonyl derivatives as diapophytoene desaturase inhibitors for the treatment of methicillin-, vancomycin- and linezolid-resistant Staphylococcus aureus infections” (Eur J Med Chem, 2018).
Active and inactive are the calls of the source. The calls are words filed in the database; no cut-off is given here.

Key:
[1] = test system: Staphylococcus aureus; experiment: Antibacterial activity against wild type Staphylococcus aureus Newman infected in BALB/c mouse assessed as decrease in bacterial survival in mouse kidney at 0.1 to 0.4 mg, ip bid administered 4.5 days before 24 hrs bacterial infection measured after 90 hrs; type: functional, organism-based
How it was run: (§1)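 Female BALB/c mice, 6-8 weeks old, infected retro-orbitally with 2.2 × 10⁷ CFU S. aureus Newman. Intraperitoneal dosing in 12 intervals: pre-treatment groups received a total of 50 or 200 mg/kg starting before infection; post-treatment groups received a total of 39 or 156 mg/kg starting 6 h after infection. Vehicle was ddH₂O. At 90 h post-infection, liver or kidney was homogenized in PBS/0.01% Triton X-100 and plated on TSA for CFU.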

[2] = test system: Staphylococcus aureus; experiment: Antibacterial activity against vancomycin-intermediate methicillin-resistant Staphylococcus aureus Mu50 infected in BALB/c mouse assessed as decrease in bacterial survival in mouse liver at 0.1 to 0.4 mg, ip bid administered 4.5 days after 6 hrs bacterial infection measured after 90 hrs; type: functional, organism-based
How it was run: (§2)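 6–8-week-old female BALB/c mice (SPF) dosed intraperitoneally twice daily over 4.5 d at 0.1 or 0.4 mg/bid. Pre-treatment started before infection; post-treatment started 6 h after infection. Vancomycin and linezolid controls given as pre-treatment at 0.4 mg/bid. Retro-orbital inoculation: Mu50 1.1 × 10⁹ CFU, NRS271 1.8 × 10⁸ CFU. Kidneys and livers homogenised in PBS/0.01% Triton X-100 and plated on TSA for CFU.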

[3] = test system: Staphylococcus aureus; experiment: Antibacterial activity against vancomycin-intermediate methicillin-resistant Staphylococcus aureus Mu50 assessed as decrease in bacterial survival at 1 uM after 24 hrs by H2O2 killing assay; type: functional, organism-based
[4] = test system: Staphylococcus aureus; experiment: Growth inhibition of methicillin/linezolid-resistant Staphylococcus aureus NRS271 at 0.2 mM incubated for overnight; type: functional, organism-based
How it was run: (§3)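 Overnight cultures washed in PBS and diluted in TSB to OD600 ~1.0. Inoculated to a final OD600 of about 0.05 into TSB containing compound (0.2 or 0.05 mM, from a 20 mM DMSO stock) or DMSO growth control, overlaid with paraffin wax. OD600 read every 30 min during overnight incubation at 37 °C.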

[5] = target: T1, 4,4'-diapophytoene desaturase (4,4'-diaponeurosporene-forming) (Staphylococcus aureus (strain Newman), UniProt O07855); experiment: Inhibition of Staphylococcus aureus Newman 6His-tagged CrtN expressed in Escherichia coli BL21(DE3) assessed as 4,4'-diapophytoene accumulation
T1 sequence (O07855 whole entry): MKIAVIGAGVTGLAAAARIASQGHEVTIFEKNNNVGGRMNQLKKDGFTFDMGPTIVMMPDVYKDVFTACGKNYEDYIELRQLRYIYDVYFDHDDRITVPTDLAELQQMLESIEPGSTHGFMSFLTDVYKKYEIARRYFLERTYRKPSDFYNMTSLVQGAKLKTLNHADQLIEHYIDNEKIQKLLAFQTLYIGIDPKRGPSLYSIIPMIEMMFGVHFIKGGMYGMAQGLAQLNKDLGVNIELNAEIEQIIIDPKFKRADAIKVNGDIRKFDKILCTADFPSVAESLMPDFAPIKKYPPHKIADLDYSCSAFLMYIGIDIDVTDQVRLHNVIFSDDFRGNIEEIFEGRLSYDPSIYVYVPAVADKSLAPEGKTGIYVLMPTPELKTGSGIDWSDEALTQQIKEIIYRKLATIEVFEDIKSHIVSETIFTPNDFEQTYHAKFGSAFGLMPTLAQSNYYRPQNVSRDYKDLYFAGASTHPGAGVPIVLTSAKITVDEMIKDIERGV

[6] = test system: Staphylococcus aureus; experiment: Antibacterial activity against wild type Staphylococcus aureus Newman infected in BALB/c mouse assessed as decrease in bacterial load in mouse liver at 0.4 mg, ip bid administered 4.5 days […] bacterial infection measured after 90 hrs relative to control; type: functional; how it was run: as §1
[7] = test system: Staphylococcus aureus; experiment: Inhibition of pigmentation in wild type Staphylococcus aureus Newman after 48 hrs by spectrophotometric method; type: functional, organism-based
How it was run: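 S. aureus Newman was grown in TSB 48 h at 37 °C with a concentration series of compound in DMSO, in duplicate. Controls were a DMSO vehicle and a nonpigmented CrtN mutant. Cells were washed twice in 0.01 M PBS and pigment extracted in methanol. A450 was measured and IC50 derived by curve fitting.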

[8] = target: T2, 4,4'-diapophytoene desaturase (4,4'-diaponeurosporene-forming) (Staphylococcus aureus (strain Newman)) (UniProt O07855); experiment: Inhibition of CrtN in methicillin-resistant Staphylococcus aureus USA400 MW2 assessed as bacterial survival after 6 hrs by human whole blood killing assay (reference value: 23.33%)
T2 sequence (whole entry): T1 sequence (O07855 whole entry)
How it was run: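 Overnight cultures spun, resuspended in sterile PBS at 1 × 10⁷ CFU/mL, then mixed 1:10 with fresh whole blood from healthy human volunteers (final 1 × 10⁶ CFU/mL). Incubated 6 h at 37 °C; surviving CFU counted by plating dilutions on TSA. Two independent experiments.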

[9] = test system: Staphylococcus aureus; experiment: Growth inhibition of methicillin-resistant Staphylococcus aureus USA300 LAC at 0.2 mM incubated for overnight; type: functional, organism-based; how it was run: as §3
[10] = test system: Staphylococcus aureus; experiment: Antibacterial activity against methicillin/linezolid-resistant Staphylococcus aureus NRS271 infected in BALB/c mouse assessed as decrease in bacterial survival in mouse liver at 0.1 to 0.4 mg, ip bid administered 4.5 days after 6 hrs bacterial infection measured after 90 hrs; type: functional, organism-based; how it was run: as §2
[11] = test system: Staphylococcus aureus; experiment: Antibacterial activity against wild type Staphylococcus aureus Newman infected in BALB/c mouse assessed as decrease in bacterial survival in mouse kidney at 0.1 to 0.4 mg, ip bid administered 4.5 days after 6 hrs bacterial infection measured after 90 hrs; type: functional, organism-based; how it was run: as §1
[12] = test system: HEK-293T; experiment: Cytotoxicity against HEK293T cells assessed as reduction in cell viability after 72 hrs by CCK-8 assay; type: functional; conditions: Homo sapiens
How it was run: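 HepG2 or HEK-293T cells were seeded at 5000 per well and grown 24 h at 37 °C, 5% CO₂. Cells were then exposed to compound for 72 h; compound came from DMSO, diluted in medium to final DMSO <0.4%, with a DMSO-matched vehicle control. Viability was read by 10% CCK-8 for 1 h, absorbance 450 nm, in triplicate.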

[13] = test system: Staphylococcus aureus; experiment: Antibacterial activity against vancomycin-intermediate methicillin-resistant Staphylococcus aureus Mu50 infected in BALB/c mouse assessed as decrease in bacterial survival in mouse kidney at 0.1 to 0.4 mg, ip bid administered 4.5 days after 6 hrs bacterial infection measured after 90 hrs; type: functional, organism-based; how it was run: as §2
[14] = test system: Staphylococcus aureus; experiment: Inhibition of pigmentation in vancomycin-intermediate methicillin-resistant Staphylococcus aureus Mu50 after 48 hrs by spectrophotometric method; type: functional, organism-based; conditions: Mu50, 48 h
How it was run: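 Bacteria grown in 4 mL TSB for 48 h at 37 °C with compound serially diluted from DMSO, in duplicate; DMSO vehicle control and non-pigmented CrtN mutant as reference. Cells from 3 mL of culture washed twice with 0.01 M PBS and pigment extracted into methanol. Absorbance read at 450 nm; IC50 fitted from the concentration series.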

[15] = target: Voltage-gated inwardly rectifying potassium channel KCNH2 (Homo sapiens, UniProt Q12809); experiment: Inhibition of human ERG expressed in CHO cells at holding potential of -80 mV by whole cell Qpatch assay; type: cell-based
Chain of Voltage-gated inwardly rectifying potassium channel KCNH2 (Q12809 whole entry): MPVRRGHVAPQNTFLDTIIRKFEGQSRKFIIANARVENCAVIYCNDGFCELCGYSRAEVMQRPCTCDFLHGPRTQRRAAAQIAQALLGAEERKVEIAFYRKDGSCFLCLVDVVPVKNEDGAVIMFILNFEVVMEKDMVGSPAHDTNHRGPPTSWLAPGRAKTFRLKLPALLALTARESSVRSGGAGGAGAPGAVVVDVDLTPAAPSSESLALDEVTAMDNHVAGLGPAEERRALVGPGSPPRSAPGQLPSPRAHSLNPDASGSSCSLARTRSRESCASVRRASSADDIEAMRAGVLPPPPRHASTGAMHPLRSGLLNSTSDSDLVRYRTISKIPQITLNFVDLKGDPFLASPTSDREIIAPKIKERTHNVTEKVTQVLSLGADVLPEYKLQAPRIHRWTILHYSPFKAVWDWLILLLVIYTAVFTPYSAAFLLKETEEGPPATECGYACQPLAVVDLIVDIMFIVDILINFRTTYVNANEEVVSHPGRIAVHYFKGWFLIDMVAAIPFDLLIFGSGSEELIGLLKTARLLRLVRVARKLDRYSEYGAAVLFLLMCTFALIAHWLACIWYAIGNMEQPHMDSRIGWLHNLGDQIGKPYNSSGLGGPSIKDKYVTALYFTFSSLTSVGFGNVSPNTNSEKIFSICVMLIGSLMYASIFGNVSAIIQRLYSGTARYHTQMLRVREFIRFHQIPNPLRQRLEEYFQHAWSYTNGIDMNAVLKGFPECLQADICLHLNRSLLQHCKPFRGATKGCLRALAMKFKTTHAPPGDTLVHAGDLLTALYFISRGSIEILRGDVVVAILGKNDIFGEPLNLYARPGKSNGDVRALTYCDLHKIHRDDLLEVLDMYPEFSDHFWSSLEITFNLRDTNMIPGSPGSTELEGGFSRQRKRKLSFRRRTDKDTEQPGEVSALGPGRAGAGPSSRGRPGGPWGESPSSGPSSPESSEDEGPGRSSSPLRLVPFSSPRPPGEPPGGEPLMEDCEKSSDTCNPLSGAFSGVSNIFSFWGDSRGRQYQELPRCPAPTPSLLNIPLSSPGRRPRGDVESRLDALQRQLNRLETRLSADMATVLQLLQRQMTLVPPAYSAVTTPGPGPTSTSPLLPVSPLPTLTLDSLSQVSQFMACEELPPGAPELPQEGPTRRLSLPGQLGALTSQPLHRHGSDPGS

SMILES: CN(C/C=C/C=C/c1ccc(C(F)(F)F)cc1F)Cc1ccc2c(c1)OCO2.Cl
- Activity [1]: Active
- Activity [2]: Active
- Activity [3]: inactive
- growth inhibition (GI) [4]: inactive
- IC50 [5]: 408 nM
- Activity [6]: 1.9 deltalog10CFU
- IC50 [7]: 4.02 nM
- Survival [8]: 0.93%
- growth inhibition (GI) [9]: inactive
- Activity [10]: inactive
- Activity [11]: Active
- CC50 [12]: 92600 nM
- Activity [13]: Active
- IC50 [14]: 2.5 nM
- IC50 [15]: 14000 nM
